{"source": "paper PMC6511231", "about": "(Cell reports, 2018)", "key": {"[1]": {"target": "mouse LIN28Δ:preE-let-7d complex (Mus musculus, UniProt Q8K3Y3)", "sequence (Q8K3Y3 16-184, stated change not applied, one chain of several)": "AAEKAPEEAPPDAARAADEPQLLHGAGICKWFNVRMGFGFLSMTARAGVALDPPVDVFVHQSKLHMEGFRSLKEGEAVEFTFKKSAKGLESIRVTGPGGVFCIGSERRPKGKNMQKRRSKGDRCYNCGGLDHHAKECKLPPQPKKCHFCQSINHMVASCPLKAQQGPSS", "assay": "HSQC spectroscopy", "type": "binding", "conditions": "15N-labeled mouse LIN28Δ with unlabeled preE-let-7d"}, "preE-let-7f": {"test_system": "preE-let-7f", "assay": "Saturation transfer difference spectroscopy, preE-let-7f", "type": "binding, human", "conditions": "preE-let-7f alone"}, "[2]": {"target": "CSD (residues 16–136) of LIN28 (Homo sapiens, UniProt Q9H9Z2)", "sequence (Q9H9Z2 16-136)": "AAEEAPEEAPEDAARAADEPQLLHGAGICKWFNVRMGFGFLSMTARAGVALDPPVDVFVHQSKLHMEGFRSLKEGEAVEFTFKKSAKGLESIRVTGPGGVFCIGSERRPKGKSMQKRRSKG", "assay": "Saturation transfer difference spectroscopy, CSD", "type": "binding", "conditions": "CSD alone", "method_in_brief": "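Protein was dialysed overnight into 20 mM Bis-Tris pH 6.0, 100 mM NaCl, 10% v/v glycerol-d8, 5 mM DTT and D2O. Test compound was dissolved in DMSO-d6. Samples held 100 μM compound and 5 μM protein in dialysis buffer. STD spectra were collected at 700 MHz, irradiating the macromolecule only at −2 ppm, with a 2 s transfer delay.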"}, "HeLaLIN28B": {"test_system": "HeLaLIN28B", "assay": "let-7-sensitive dual luciferase reporter assay, HeLaLIN28B", "type": "cell-based, human", "conditions": "LI71 50–100 μM, 48 hr", "method_in_brief": "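HeLa clone stably expressing N-FLAG-LIN28B at low level, from retroviral transduction, puromycin selection and single-cell sorting. Cells were lentivirally transduced with the let-7 dual luciferase sensor: LTR-driven Renilla with eight let-7 sites in the 3′ UTR plus HSV-TK firefly control, as a G418-selected polyclonal pool. Cells received test compound or DMSO vehicle, then were lysed for dual luciferase readout normalised to blank samples.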"}, "[3]": {"test_system": "HeLa control cells expressing GFP and not LIN28", "assay": "let-7-sensitive dual luciferase reporter assay, GFP control cells", "type": "cell-based, human", "conditions": "up to 100 μM", "method_in_brief": "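HeLa cells were retrovirally transduced with FLAG-GFP (or LIN28) cDNA, puromycin-selected and single-cell cloned. They were then lentivirally given an 8×let-7-site Renilla/HSV-TK firefly cassette and selected with G418 as polyclonal populations. Cells were exposed to up to 100 μM test compound, lysed, and read for dual luciferase with firefly as internal control. Values were normalised to blanks.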"}, "apoptosis": {"test_system": "apoptosis", "assay": "Annexin V flow cytometry", "type": "cell-based", "conditions": "100 μM, 48 hr", "method_in_brief": "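Cells exposed to 100 μM test compound or vehicle for 48 hr, then harvested and stained with APC-conjugated annexin V following the kit protocol before flow cytometry.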"}}}
{"smiles": "CCOc1cccc2c1N[C@@H](c1ccc(C(=O)O)cc1)[C@H]1CC=C[C@@H]21", "note": "[LI71]", "values": [{"measurement": "HSQC peak intensity changes", "setting": "[1]", "result": "minor intensity reductions for a number of residues"}, {"measurement": "Saturation transfer difference peaks", "setting": "preE-let-7f", "result": "but not preE-let-7f"}, {"measurement": "Saturation transfer difference signals", "setting": "[2]", "result": "induces the LI71 saturation transfer difference signals"}, {"measurement": "Relative Renilla luciferase activity", "setting": "HeLaLIN28B", "result": "significantly reduce the relative Renilla luciferase activity"}, {"measurement": "Relative Renilla luciferase activity", "setting": "[3]", "result": "did not show an effect"}, {"measurement": "Apoptosis", "setting": "apoptosis", "result": "did not increase apoptosis"}]}
